Measured values: ChEMBL document CHEMBL2040847, “Overcoming clopidogrel resistance: discovery of vicagrel as a highly potent and orally bioavailable antiplatelet agent” (J Med Chem, 2012)

Columns and labels:
Rattus norvegicus [1] = assay: Antiplatelet activity in Wistar rat assessed as inhibition of ADP-induced platelet aggregation at 3 mg/kg, po measured after 2 hrs by Born's method; type: functional; parameters: scale not given: the % may be the effect or the level left
Outline: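 Oral dosing at 3 mg/kg, CMC as vehicle, groups of 10 rats. At 2 h the rats were anesthetized with pentobarbital sodium and blood was drawn from the abdominal aorta. Ex vivo aggregation was induced with ADP 1.2 μM and read on an aggregometer (Born's method). Values are mean ± SD, n = 10, statistics versus vehicle.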

Liver microsomes [2] = assay: Drug metabolism in rat liver microsomes assessed as NADPH-dependent active metabolite glutathione adducts 1 formation at 20 uM after 30 mins by LC-MS/MS analysis; type: ADME, Microsome; conditions: 0.5 h
Outline: (§1)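 Pooled SD rat liver microsomes (1.0 mg/mL protein) with compound 20 μM (diluted from 10 mM DMSO stock), NADPH 1.0 mM and glutathione 10 mM in 100 mM potassium phosphate pH 7.4. Incubated 30 min at 37 °C; controls lacked NADPH. Quenched with ice-cold 10% TCA and centrifuged. Supernatant analysed by LC-MS/MS (phenyl column, positive ESI), monitoring AMGS adducts at m/z 661 (SIM).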

Rattus norvegicus [3] = assay: Cmax in Sprague-Dawley rat assessed as clopidogrel thioacetate level at 24 umol/kg, po; type: ADME, organism-based; parameters: dose 24 umol/kg, route oral; conditions: in vivo
Rattus norvegicus [4] = assay: AUC (0 to infinity) in Sprague-Dawley rat […] at 24 umol/kg, po; type: ADME, organism-based, Plasma; parameters: dose 24 umol/kg, route oral, time infinity; conditions: in vivo
Liver microsomes [5] = assay: Drug metabolism in rat liver microsomes assessed as NADPH-dependent active metabolite glutathione adducts 3 formation at 20 uM after 30 mins by LC-MS/MS analysis; type: ADME, Microsome; conditions: 0.5 h; outline: as §1
Liver microsomes [6] = assay: Drug metabolism in rat liver microsomes assessed as NADPH-dependent active metabolite glutathione adducts formation at 20 uM after 30 mins by LC-MS/MS analysis in presence of NADPH and GSH; type: ADME, Microsome; conditions: 0.5 h; outline: as §1
Rattus norvegicus [7] = assay: Half life in Sprague-Dawley rat assessed as clopidogrel thioacetate level at 24 umol/kg, po; type: ADME, organism-based; conditions: in vivo
Rattus norvegicus [8] = assay: Tmax in Sprague-Dawley rat assessed as clopidogrel thioacetate level at 24 umol/kg, po; type: ADME, organism-based; conditions: in vivo
Liver microsomes [9] = assay: Drug metabolism in rat liver microsomes assessed as NADPH-dependent active metabolite glutathione adducts 4 formation at 20 uM after 30 mins by LC-MS/MS analysis; type: ADME, Microsome; conditions: 0.5 h; outline: as §1
Liver microsomes [10] = assay: Drug metabolism in rat liver microsomes assessed as NADPH-dependent active metabolite glutathione adducts 2 formation at 20 uM after 30 mins by LC-MS/MS analysis; type: ADME, Microsome; conditions: 0.5 h; outline: as §1
Mus musculus [11] = assay: Toxicity in mouse assessed as liver injury at 5000 mg/kg, po measured after 14 days; type: organism-based; parameters: dose 5000 mg/kg, route oral; conditions: in vivo, 336 h
Outline: (§2)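 Single-dose study in a GLP laboratory. Deaths were recorded, and the liver and other organs were assessed for injury or adverse effects.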

Mus musculus [12] = assay: Toxicity in mouse assessed as tissue injury at 5000 mg/kg, po measured after 14 days; type: organism-based; parameters: dose 5000 mg/kg, route oral; conditions: in vivo, 336 h; outline: as §2
[13] = Toxicity in beagle dog assessed as maximum tolerated dose; type: organism-based, Canis lupus familiaris; conditions: in vivo
Outline: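 Single-dose oral study in beagle dogs, run in a GLP laboratory. Both the no-observed-adverse-effect level and the maximal tolerated dose were determined.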

Mus musculus [14] = assay: Toxicity in mouse assessed as mortality at 5000 mg/kg, po measured after 14 days; type: organism-based; parameters: dose 5000 mg/kg, route oral; conditions: in vivo, 336 h; outline: as §2
[15] = Toxicity in beagle dog assessed as no-observed adverse effect level; type: organism-based, Canis lupus familiaris; conditions: in vivo

Structure (SMILES)	Activity (Rattus norvegicus [1])	also measured
CCC(=O)Oc1cc2c(s1)CCN([C@H](C(=O)OC)c1ccccc1Cl)C2	46.7%	
CCCC(=O)Oc1cc2c(s1)CCN([C@H](C(=O)OC)c1ccccc1Cl)C2	52.8%	
COC(=O)[C@H](c1ccccc1Cl)N1CCc2sc(OC(=O)C(C)(C)C)cc2C1	63.4%	
CCC(C)(C)C(=O)Oc1cc2c(s1)CCN([C@H](C(=O)OC)c1ccccc1Cl)C2	70%	
COC(=O)[C@H](c1ccccc1Cl)N1CCc2sc(OC(=O)c3ccccc3)cc2C1	60.1%	
COC(=O)[C@H](c1ccccc1Cl)N1CCc2sc(OC(=O)c3ccc([N+](=O)[O-])cc3)cc2C1	75.6%	
COC(=O)[C@H](c1ccccc1Cl)N1CCc2sc(OC(=O)c3ccc(OC)cc3)cc2C1	82.6%	
COC(=O)[C@H](c1ccccc1Cl)N1CCc2sc(OC(=O)c3ccccc3OC(C)=O)cc2C1	77.9%	
COC(=O)[C@H](c1ccccc1Cl)N1CCc2sc(OC(=O)Cc3ccccc3)cc2C1	53.8%	
COC(=O)[C@H](c1ccccc1Cl)N1CCc2sc(OC(=O)/C=C/c3ccccc3)cc2C1	84.7%	
COC(=O)[C@H](c1ccccc1Cl)N1CCc2sc(OC(=O)c3cccnc3)cc2C1	45.1%	
COC(=O)Oc1cc2c(s1)CCN([C@H](C(=O)OC)c1ccccc1Cl)C2	38.6%	
CCOC(=O)Oc1cc2c(s1)CCN([C@H](C(=O)OC)c1ccccc1Cl)C2	53%	
COC(=O)[C@H](c1ccccc1Cl)N1CCc2sc(OC(=O)OC(C)C)cc2C1	50.2%	
COC(=O)[C@H](c1ccccc1Cl)N1CCc2sc(OC(=O)OCC(C)C)cc2C1	65.6%	
COC(=O)[C@H](c1ccccc1Cl)N1CCc2sc(OC(=O)OCc3ccccc3)cc2C1	72.2%	
COC(=O)[C@H](c1ccccc1Cl)N1CCc2sc(OC(=O)COc3ccccc3)cc2C1	75.4%	
COC(=O)[C@H](c1ccccc1Cl)N1CCc2sc(OC(=O)N(C)C)cc2C1	67.7%	
COC(=O)[C@H](c1ccccc1Cl)N1CCc2sc(OC(=O)N3CCCC3)cc2C1	80.9%	
COC(=O)[C@H](c1ccccc1)N1CCc2sc(OC(C)=O)cc2C1	81.1%	
COC(=O)[C@H](c1ccccc1F)N1CCc2sc(OC(C)=O)cc2C1	62.9%	
COC(=O)[C@@H](c1ccccc1Cl)N1CCc2sc(OC(C)=O)cc2C1	68.4%	
COC(=O)C(c1ccccc1Cl)N1CCc2sc(OC(C)=O)cc2C1 (racemic)	63.7%	
COC(=O)[C@H](c1ccccc1Cl)N1CCc2sccc2C1.O=S(=O)(O)O [CLOPIDOGREL BISULFATE]	73.7%	
COC(=O)[C@H](c1ccccc1Cl)N1CCC2SC(=O)C=C2C1 (stereo not given in full) [CLOPIDOGREL THIOLACTONE]	48.6%	
COC(=O)[C@H](c1ccccc1Cl)N1CCc2sccc2C1 [CLOPIDOGREL]		Drug metabolism (Liver microsomes [2]): Active; Cmax (Rattus norvegicus [3]): 6.93 ng/mL; AUC (Rattus norvegicus [4]): 32.2 ng·h/mL; Drug metabolism (Liver microsomes [5]): Active; Drug metabolism (Liver microsomes [6]): Active; t1/2 (Rattus norvegicus [7]): 2.48 h; Tmax (Rattus norvegicus [8]): 0.583 h; Drug metabolism (Liver microsomes [9]): Active; Drug metabolism (Liver microsomes [10]): Active
CC(=O)Oc1cc2c(s1)CCN(C(C(=O)C1CC1)c1ccccc1F)C2 (stereo not given) [PRASUGREL]	32.1%	
COC(=O)[C@H](c1ccccc1Cl)N1CCc2sc(OC(C)=O)cc2C1 [SUMECIGREL]	34.6%	Activity (Mus musculus [11]): Toxic; Drug metabolism (Liver microsomes [2]): Active; Cmax (Rattus norvegicus [3]): 67.2 ng/mL; AUC (Rattus norvegicus [4]): 211 ng·h/mL; Drug metabolism (Liver microsomes [5]): Active; Activity (Mus musculus [12]): Non-toxic; Drug metabolism (Liver microsomes [6]): Active; t1/2 (Rattus norvegicus [7]): 2.19 h; Tmax (Rattus norvegicus [8]): 1.17 h; Drug metabolism (Liver microsomes [9]): Active; Drug metabolism (Liver microsomes [10]): Active; MTD [13]: > 2000 mg/kg; Activity (Mus musculus [14]): Non-toxic; NOAEL [15]: 300 mg/kg
